Compounds with a hit are over-represented: about 5.7% of the library has one in this group of screens.
Beta cell apopt = blocks beta cell apoptosis; INS-1E cytokine-induced death, ATP luminescence, 48 h; percent of positive-control rescue, neutral wells zero; protection from apoptosis, % (no concentration beside the values); 0.8% of 300,000 active;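 active means Every replicate reaches about 75%, or at least half do and their mean reaches it too, limit read from the data; inconclusive means At least half of replicates reach the limit but their mean does not; inactive means Under half of replicates reach the limit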;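 further: higher means more ATP so stronger rescue from cytokine killing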
T cruzi inh = T. cruzi replication inhibition | inhibition, % (no concentration beside the values) | 1.4% of 300,000 active | T. cruzi beta-gal in NIH3T3, luminescence, 90 h | AID 1885;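 active means mean inhibition across valid replicates above about 55%, limit read from the data; inconclusive means mean below that limit but half or more replicates reach it; inactive means mean below it, under half of replicates reach it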;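 further: signal also drops with host cell toxicity which is not excluded here; higher percent means less beta-gal luminescence so fewer parasites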
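Read-out: Parasite load inhibition, % | Test system: Mouse NIH/3T3 fibroblasts infected with β-gal-expressing T. cruzi Tulahuen C4 | Amount: 5,000 cells/well | Medium: DMEM, 2% fetal bovine serum | Signal: GalScreen β-gal luminescence, detergent lysis, 60 min | Timing: 3 h attach, ≥90 h co-culture | Also added: Tulahuen C4 trypomastigotes, 5000/well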
Mdm2 MdmX PPI = inhibitors of human Mdm2/MdmX interaction; O15151+Q00987; SaOS-2 split-luciferase Mdm2/MdmX complementation, luminescence; inhibition, % at 8 µM; 3% of 330,000 active; AID 485346;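 active means inhibition of at least 50% at 8 µM in the primary screen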
Target sequence (O15151 whole entry, looked up): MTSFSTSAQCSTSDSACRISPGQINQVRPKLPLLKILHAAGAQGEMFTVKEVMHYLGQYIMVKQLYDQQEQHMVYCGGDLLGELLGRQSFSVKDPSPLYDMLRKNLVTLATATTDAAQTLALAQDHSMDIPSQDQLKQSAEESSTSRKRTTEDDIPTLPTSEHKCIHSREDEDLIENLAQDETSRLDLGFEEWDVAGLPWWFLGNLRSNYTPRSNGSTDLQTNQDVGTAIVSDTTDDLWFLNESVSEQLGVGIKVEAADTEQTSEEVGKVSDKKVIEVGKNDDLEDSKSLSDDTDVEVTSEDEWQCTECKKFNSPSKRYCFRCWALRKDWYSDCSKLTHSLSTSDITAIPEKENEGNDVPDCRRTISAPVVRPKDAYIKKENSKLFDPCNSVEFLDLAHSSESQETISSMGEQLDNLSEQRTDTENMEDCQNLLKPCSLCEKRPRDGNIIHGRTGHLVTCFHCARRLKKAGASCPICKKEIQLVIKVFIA
Target sequence (Q00987 whole entry, looked up): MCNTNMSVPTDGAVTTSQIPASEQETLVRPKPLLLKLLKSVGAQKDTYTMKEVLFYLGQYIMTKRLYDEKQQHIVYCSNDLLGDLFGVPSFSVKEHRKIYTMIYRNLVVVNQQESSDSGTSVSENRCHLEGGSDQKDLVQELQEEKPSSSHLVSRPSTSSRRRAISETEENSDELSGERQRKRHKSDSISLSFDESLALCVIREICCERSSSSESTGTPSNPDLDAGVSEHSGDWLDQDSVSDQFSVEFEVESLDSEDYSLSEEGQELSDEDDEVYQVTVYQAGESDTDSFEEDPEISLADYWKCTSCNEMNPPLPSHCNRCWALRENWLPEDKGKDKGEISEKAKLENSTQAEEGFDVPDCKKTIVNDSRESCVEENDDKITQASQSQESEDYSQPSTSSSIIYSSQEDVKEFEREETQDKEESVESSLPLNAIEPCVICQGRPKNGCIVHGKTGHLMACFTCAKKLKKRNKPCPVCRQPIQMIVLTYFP
CSC inhib = cancer stem cell inhibition. inhibition, % at 7.5 µM. AID 2717. 1.1% of 300,000 active. cancer stem cell-like cells viability, luminescence; in the data active means inhibition above about 75%; inconclusive means no clear call, values can overlap the other calls; tested in HMLE shEcad cells
SKKanGAS inh = SKKanGAS growth inhibition; S. pyogenes SKKanGAS, kanamycin growth, BacTiter-Glo, 6 h; 1.3% of 300,000 active; inhibition, % at 7.5 µM;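 active means mean replicate score, as percent of positive control median, at least 50; inconclusive means mean below 50 but one replicate at or above 50; inactive means mean and every replicate below 50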;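 further: strain carries kanamycin resistance gene driven by streptokinase promoter and grows in 40 µg/ml kanamycin; loss of luminescence reflects streptokinase promoter inhibition or plain growth inhibition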
Calb FLC = C. albicans growth modulation with fluconazole | C. albicans CaCi-2 (fluconazole-resistant clinical isolate) + fluconazole, Alamar Blue growth, 48 h | growth inhibition, % (concentration not given with the values) | 0.57% of 300,000 active;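 active means growth inhibition above about 58% in most replicates, limit read from the data, passing the limit was not always enough; inconclusive means exactly half the replicates above a set limit; inactive means most replicates below a set limit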;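 further: all wells also contain fluconazole at 8 µg/ml as a sub-toxic cotreatment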
Mdm2-MdmX conf = human Mdm2/MdmX binding inhibition, confirmed | shares compounds with Mdm2 MdmX PPI | luminescent assay | inhibition, % at 8 µM | 55% of 10,000 active | AID 489028; in the data active means inhibition above about 40%
FLuc counter = counter-screen for Mdm2/MdmX inhibitors: full-length luciferase; shares compounds with Mdm2 MdmX PPI; SaOS-2 full-length luciferase counterscreen, luminescence; inhibition, % at 8 µM; 77% of 6,200 active; AID 504607;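 active means mean inhibition at 8 µM reaching about 37%, which flags the compound as non-specific, limit read from the data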;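 further: p53-null SaOS-2 cells with luciferase driven by a doxycycline-inducible promoter; compound on cells about two nights before reading with doxycycline added after day one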
Large screens that a line does not name were inactive (follow-up assays come after a bar, where shown).

CCC(=NCCO)c1c(O)n(-c2ccccc2)c(=O)[nH]c1=O	none
O=P(Oc1ccccc1)(Oc1ccccc1)c1ccccc1	none
COc1cccc(NP(=O)(Oc2ccccc2)Oc2ccccc2)c1	Mdm2 MdmX PPI 58, CSC inhib 99 | Mdm2-MdmX conf 53 | FLuc counter 37
Cc1ccc(-c2cc(-c3ccc(C)cc3)[n+](-c3ccccc3)c(-c3ccc(C)cc3)c2)cc1	Beta cell apopt 122, Mdm2 MdmX PPI 93, Calb FLC 106 | Mdm2-MdmX conf 94 | FLuc counter inactive
C[C@]12CCC3C(CC[C@H]4C[C@H](O)CC[C@]34C)C1CCC2=O (some centres not stated)	none (no result: T cruzi inh, SKKanGAS inh, Calb FLC)
Cc1cc(=O)oc2cc(OCC(=O)N3CCN(C(C)c4ccccc4)CC3)c(Cl)cc12 (configuration not stated)	none (no result: T cruzi inh, CSC inhib, SKKanGAS inh, Calb FLC)
CCOC(=O)c1ccc(-[n+]2c(-c3ccccc3)cc(-c3ccccc3)cc2-c2ccccc2)cc1	Beta cell apopt 123, T cruzi inh 65, Mdm2 MdmX PPI 93 | Mdm2-MdmX conf 61 | FLuc counter inactive
Cc1ccccc1-n1c(/C=C/c2ccccn2)nc2ccccc2c1=O	Mdm2 MdmX PPI 58 | Mdm2-MdmX conf inactive | FLuc counter 67
O=C1NC(=O)N(Cc2ccc(F)cc2)C(=O)/C1=C\C=C\c1ccco1	none
CCOC(=O)c1cccc(-[n+]2c(-c3ccccc3)cc(-c3ccccc3)cc2-c2ccccc2)c1	Beta cell apopt 135, Mdm2 MdmX PPI 89 | Mdm2-MdmX conf 50 | FLuc counter inactive
COC(=O)[C@@H]1C[C@H]1[C@@H](NP(=O)(c1ccccc1)c1ccccc1)c1ccccc1	Mdm2 MdmX PPI 56 | Mdm2-MdmX conf 40 | FLuc counter 63
N#CCCCCC#N	none (no result: Beta cell apopt, T cruzi inh, CSC inhib, SKKanGAS inh, Calb FLC)
O=c1c2ccccc2nc(/C=C/c2ccccc2)n1-c1ccccc1O	Mdm2 MdmX PPI 53, CSC inhib 90 | Mdm2-MdmX conf inactive
Cc1ccsc1C(=O)C1CCCN(Cc2sc(N(C)C)nc2Cl)C1 (configuration not stated)	none
COc1ccc(C[C@H]2NC[C@H](O)[C@H]2OC(C)=O)cc1	Mdm2 MdmX PPI 98, CSC inhib 79 (no result: Calb FLC) | Mdm2-MdmX conf 98 | FLuc counter inactive
COc1cc(/C=C/c2nc3ccccc3c(=O)n2-c2ccccc2O)ccc1O	Mdm2 MdmX PPI 69 | Mdm2-MdmX conf inactive
Cn1c(NN=O)nc2ccccc21	Beta cell apopt 100, T cruzi inh 55, Mdm2 MdmX PPI 59, CSC inhib 115, SKKanGAS inh 56 | Mdm2-MdmX conf 82 | FLuc counter inactive
c1ccc(-c2cc(-c3ccccc3)[n+](-c3ccccc3)c(-c3ccccc3)c2)cc1	Beta cell apopt 113, Mdm2 MdmX PPI 89, Calb FLC inconclusive | Mdm2-MdmX conf 92 | FLuc counter 56
CCC1(c2ccccc2)C(=O)N(C)C(=O)N(C)C1=O	none
Cc1ccc(N2C(=O)NC(=O)/C(=C/C=C/c3ccco3)C2=O)cc1	Mdm2 MdmX PPI 54, CSC inhib 79 | Mdm2-MdmX conf inactive
COC(=O)[C@H]1C[C@@H]1[C@H](NP(=O)(c1ccccc1)c1ccccc1)c1ccccc1	none
O=C1NC(=O)N(c2ccccc2)C(=O)/C1=C\C=C\c1ccccc1	Mdm2 MdmX PPI 78 | Mdm2-MdmX conf inactive
CN1CCc2cc3c(c4c2C1Cc1ccccc1-4)OCO3 (configuration not stated)	Beta cell apopt 88, Mdm2 MdmX PPI 59, Calb FLC 92 | Mdm2-MdmX conf 52 | FLuc counter 61
COc1ccc(CC(C)NCCc2ccc(OC)c(OC)c2)cc1 (configuration not stated)	none
Cc1ccc(-c2cc(-c3ccccc3)cc(-c3ccccc3)[n+]2-c2ccccc2)cc1	Beta cell apopt 121, Mdm2 MdmX PPI 96, Calb FLC 86 | Mdm2-MdmX conf 92 | FLuc counter inactive
CC[C@H](C)[C@@H]1O[C@@]2(C=CC1C)CC1C[C@@H](CC=C(C)C(O[C@H]3CC(OC)C(O[C@H]4CC(OC)C(O)C(C)O4)C(C)O3)C(C)C=CC=C3CO[C@@H]4C(O)C(C)=C[C@@H](C(=O)O1)[C@]34O)O2 (some centres not stated)	Mdm2 MdmX PPI 85, CSC inhib 103 (no result: T cruzi inh, SKKanGAS inh, Calb FLC) | Mdm2-MdmX conf inactive
CCN(CC)C(=O)c1ccc(NC(=O)CCCSc2ccccc2)cc1	none
N#Cc1ccccc1OCC(=O)N1CCN(CC(=O)Nc2ccc(F)cc2)CC1	none (no result: Beta cell apopt, T cruzi inh, CSC inhib, SKKanGAS inh, Calb FLC)
O=C1NC(=S)NC(=O)C12C(c1ccc(F)cc1)NC(=S)NC2c1ccc(F)cc1 (configuration not stated)	none
CNC(=O)c1cccn(Cc2ccc(C(F)(F)F)cc2)c1=O	Mdm2 MdmX PPI 56 | Mdm2-MdmX conf inactive
CCC(C)OC(=O)c1c(N)n(Cc2cccs2)c2nc3ccccc3nc12 (configuration not stated)	none
C1CCCN(C2CCNCC2)CC1	none (no result: Beta cell apopt)
COC(=O)C1=C(c2c(C)noc2C)C[C@@H]2CC[C@H]1N2C(=O)N1CCC(O)(c2ccc(Cl)cc2)CC1	none (no result: T cruzi inh, SKKanGAS inh, Calb FLC)
Oc1ccc2c3c1OC1c4oc5ccccc5c4C[C@@]4(O)[C@@H](C2)N(CC2CC2)CC[C@]314 (some centres not stated)	none (no result: Beta cell apopt, T cruzi inh, CSC inhib, SKKanGAS inh, Calb FLC)
C[N+](C)(C)CC(=O)O	none (no result: T cruzi inh, SKKanGAS inh, Calb FLC)
COc1ccc(CN2CCN(C(=O)Cc3ccccc3)CC2)cc1Br	none (no result: Beta cell apopt)
O=C1N(c2ccc(Cl)cc2)C(c2cccnc2)N2CCCN12 (configuration not stated)	none
N#C/C=C/C#N	none (no result: T cruzi inh, SKKanGAS inh, Calb FLC)
C[n+]1c(-c2ccccc2)c2cc(N)ccc2c2ccc(N)cc21	Beta cell apopt 97, T cruzi inh 62, Mdm2 MdmX PPI 85, SKKanGAS inh 100, Calb FLC 93 | Mdm2-MdmX conf 70 | FLuc counter inactive
CCNC(=S)N(C)CCc1cc2c(c(OC)c1C=C1C(=O)N(C)C(=O)N(C)C1=O)OCO2	none
CN(C)c1ccc(-[n+]2c(-c3ccccc3)cc(-c3ccccc3)cc2-c2ccccc2)cc1	T cruzi inh 61, Mdm2 MdmX PPI 89, Calb FLC 90 (no result: Beta cell apopt, CSC inhib) | Mdm2-MdmX conf 95 | FLuc counter inactive
CC(C)(O)[C@H]1O[C@H]2CC[C@@]3(C)[C@@](O)(CC[C@H]4Cc5c([nH]c6ccccc56)[C@@]43C)C2=CC1=O	Mdm2 MdmX PPI 62 (no result: Calb FLC) | Mdm2-MdmX conf 50 | FLuc counter 77
COc1cc(OC)c(OC)cc1CNCCc1ccc(OC)c(OC)c1	none
COc1ccc(C2=NCc3nnc(C)n3-c3ccc(Cl)cc32)cc1Cl	Mdm2 MdmX PPI 65 | Mdm2-MdmX conf inactive

Screening data from PubChem BioAssay.
